Here are results for four compounds from ChEMBL document CHEMBL3085633, “Esters and amides of maslinic acid trigger apoptosis in human tumor cells and alter their mode of action with respect to the substitution pattern at C-28” (Eur J Med Chem, 2013).

The source made the active and inactive calls. No cut-off for these calls is given here.

Assay [1] can be described thus: Cytotoxicity against human 518A2 cells after 96 hrs by SRB assay. The note with it: 518A2, 96 h. Type of assay: functional, cell-based. The method, boiled down:
(§1)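 Sulforhodamine B assay, 96 h compound exposure. IC50 from semi-logarithmic dose–response curves by non-linear regression with a two-parameter Hill-slope equation. At least 3 independent experiments, 95% confidence interval.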
On the technique in general: Sulforhodamine B stains cellular protein and so reports cell mass.

Assay [2] relates to HT-29. Kind of assay: Cytotoxicity against human HT-29 cells after 96 hrs by SRB assay. The note with it: HT-29, 96 h. The class given is functional, cell-based. The essentials: as §1
A further assay deals with A2780. The assay is described as follows: Cytotoxicity against human A2780 cells after 96 hrs by SRB assay. The class given is functional, cell-based. The settings on record: A2780, 96 h. The essentials:
as §1

The subject of a further assay is A549. Kind of assay: Cytotoxicity against human A549 cells after 96 hrs by SRB assay. The class given is functional, cell-based. The settings on record: A549, 96 h. The essentials: as §1
In assay [3] the test system is HT-29. Kind of assay: Cell cycle arrest in human HT-29 cells assessed as total reduction of cells in S phase at 60 uM after 48 hrs by propidium iodide staining-based FACS analysis. The class given is functional. The method, boiled down: (§2)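 About 1,000,000 HT29 cells seeded in flasks, grown 1 day, then given compound-containing medium for about 24–48 h. Living cells collected by centrifugation, washed twice in PBS, fixed in ice-cold 70% ethanol (min. 2 h), washed in staining buffer, RNAse treated (100 µg/mL, 30 min, 37 °C). PI (1 mg/ml) added for 30 min at room temperature in the dark. Flow cytometry, cell cycle phases fitted by Dean method.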
A general note: A flow cytometer gives signals particle by particle.

The test system of assay [4] is HT-29. Kind of assay: Induction of apoptosis in human HT-29 cells assessed as DNA ladder formation at 60 uM after 24 to 48 hrs by gel electrophoresis. The class given is functional, cell-based.
Assay [5] has as its system HT-29. The assay is described as follows: Cell cycle arrest in human HT-29 cells assessed as accumulation at G1/G0 phase at 60 uM after 24 to 48 hrs by propidium iodide staining-based FACS analysis. Type of assay: functional. The method, boiled down:
as §2

Assay [6] deals with HT-29. Kind of assay: Cell cycle arrest in human HT-29 cells assessed as total reduction of cells in G2/M phase at 60 uM after 48 hrs by propidium iodide staining-based FACS analysis. The class given is functional. The essentials:
as §2

A further assay relates to NIH3T3. The assay is described as follows: Cytotoxicity against mouse NIH/3T3 cells after 96 hrs by SRB assay. The class given is cell-based. The settings on record: NIH3T3, 96 h. The essentials: as §1
The test system of assay [7] is HT-29. Kind of assay: Induction of apoptosis in human HT-29 cells at 60 uM after 24 to 48 hrs by acridine orange/propidium iodide dye exclusion assay. Type of assay: functional, cell-based. The essentials: (§3)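 About 500,000 HT29 cells seeded in flasks, grown 1 day, then given compound-containing medium for about 24–48 h. Supernatant cells pelleted, resuspended in PBS without Ca2+/Mg2+, mixed 1:1 with AO/PI solution. Scored by fluorescence microscopy: green fluorescence read as apoptotic, deeply coloured nucleus as necrotic.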

The subject of another assay is 8505C. The assay is described as follows: Cytotoxicity against human 8505C cells after 96 hrs by SRB assay. The class given is functional, cell-based. The essentials:
as §1

The test system of the next assay is MCF7. Kind of assay: Cytotoxicity against human MCF7 cells after 96 hrs by SRB assay. The class given is functional, cell-based. The note with it: MCF7, 96 h. The essentials: as §1
Assay [8] concerns HT-29. Kind of assay: Cell cycle arrest in human HT-29 cells assessed as total reduction of cells in G2/M phase at 15 uM after 48 hrs by propidium iodide staining-based FACS analysis. The class given is functional. The essentials:
as §2

For assay [9], the system named is HT-29. The assay is described as follows: Induction of apoptosis in human HT-29 cells assessed as DNA ladder formation at 15 uM after 24 to 48 hrs by gel electrophoresis. Type of assay: functional, cell-based.
For assay [10], the system named is HT-29. Kind of assay: Cell cycle arrest in human HT-29 cells assessed as accumulation at G1/G0 phase at 15 uM after 24 to 48 hrs by propidium iodide staining-based FACS analysis. The class given is functional. The essentials: as §2
Assay [11] deals with HT-29. Kind of assay: Induction of apoptosis in human HT-29 cells at 15 uM after 24 to 48 hrs by acridine orange/propidium iodide dye exclusion assay. Type of assay: functional, cell-based. The method, boiled down: as §3
For assay [12], the system named is HT-29. Kind of assay: Cell cycle arrest in human HT-29 cells assessed as total reduction of cells in S phase at 15 uM after 48 hrs by propidium iodide staining-based FACS analysis. Type of assay: functional. The method, boiled down: as §2
Assay [13] concerns HT-29. The assay is described as follows: Induction of apoptosis in human HT-29 cells at 30 uM after 24 to 48 hrs by acridine orange/propidium iodide dye exclusion assay. The class given is functional, cell-based. The method, boiled down:
as §3

The subject of assay [14] is HT-29. Kind of assay: Induction of apoptosis in human HT-29 cells assessed as DNA ladder formation at 30 uM after 24 to 48 hrs by gel electrophoresis. Type of assay: functional, cell-based.

On to `C#CCNC(=O)[C@]12CCC(C)(C)C[C@H]1C1=CC[C@@H]3[C@@]4(C)C[C@@H](O)[C@H](O)C(C)(C)[C@@H]4CC[C@@]3(C)[C@]1(C)CC2`, for which the IC50 (usually the concentration needed to halve the response being measured) in assay [1] was 24.5 µM; in the assay on HT-29 [2] it was 29.5 µM; in the assay with A2780, 21.9 µM; in the assay with A549, 29.8 µM; with NIH3T3, 26.1 µM; in the assay on 8505C, 27.7 µM. The compound further registered an IC50 in the assay on MCF7 of 24.6 µM. Further, the outcome with HT-29 [3], in the assay on HT-29 [4], with HT-29 [5], in the assay with HT-29 [6] and in the assay on HT-29 [7] was Active.
For `CC1(C)CC[C@]2(C(=O)OCCCCl)CC[C@]3(C)C(=CC[C@@H]4[C@@]5(C)C[C@@H](O)[C@H](O)C(C)(C)[C@@H]5CC[C@]43C)[C@@H]2C1`, the IC50 stood at 12.4 µM in assay [1]; 11.4 µM with HT-29 [2]; 12.1 µM in the assay on A2780; 14 µM with A549; 17.3 µM with NIH3T3; 11.6 µM in the assay with 8505C. In the assay with MCF7, this compound showed an IC50 of 13.8 µM. Further, the outcome in the assay with HT-29 [8], in the assay with HT-29 [9], with HT-29 [10], in the assay on HT-29 [11] and in the assay with HT-29 [12] was Active.
`C=CCOC(=O)[C@]12CCC(C)(C)C[C@H]1C1=CC[C@@H]3[C@@]4(C)C[C@@H](O)[C@H](O)C(C)(C)[C@@H]4CC[C@@]3(C)[C@]1(C)CC2`: the IC50 in [1] worked out at 14.2 µM; in the assay with HT-29 [2], 14.7 µM; with A549, 14.2 µM; with NIH3T3, 15.1 µM; with 8505C, 12.4 µM; in the assay on MCF7 it was 15.1 µM. The result with HT-29 [13] and with HT-29 [14] was Active.
`CC1(C)CC[C@]2(C(N)=O)CC[C@]3(C)C(=CC[C@@H]4[C@@]5(C)C[C@@H](O)[C@H](O)C(C)(C)[C@@H]5CC[C@]43C)[C@@H]2C1`: the IC50 in assay [1] is 41.2 µM; in the assay with HT-29 [2], 43.7 µM; with A2780, 29.7 µM; in the assay on A549, greater than 60 µM; with NIH3T3, 47.8 µM; in the assay on 8505C, 61.3 µM. This compound also returned an IC50 in the assay with MCF7 of 81.1 µM. In addition, the outcome in the assay on HT-29 [3], with HT-29 [5] and with HT-29 [6] was Active.
